Converted amounts (≈) assume the structure as drawn.

Data on three compounds can be found in publication PMC4800303 (British Journal of Cancer, 2016).

For data set [1], the system named is BRAF-mutated (V600E/K) metastatic melanoma. The settings on record: pivotal phase III registration trial; ref Chapman et al., 2011; cited from earlier work.
The subject of a further data set is Cyclin D1. Kind of data set: Biomarker model: effect of vemurafenib on Cyclin D1 in A375 xenograft tumours. The class given is in vivo, mice. In a few lines: (§1)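 A375 xenograft mice given single oral vemurafenib: 15 mg kg⁻¹ with blood and tumour at 1, 2, 6, 12, 24, 48 h; 7.5, 30 or 60 mg kg⁻¹ with sampling at 4, 8, 24 h; n=5 per time point. Tumour biomarkers expressed as percentage of vehicle control. Plasma PK fitted by one-compartment model with saturable absorption; indirect response model links concentration to pMEK, driving pERK; values from model fitting/simulation.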

Data set [2] is described as follows: Pharmacokinetics in xenograft tumour-bearing mice. The class given is in vivo. The settings on record: vemurafenib and abemaciclib coadministered; data not shown.
Data set [3] deals with phospho-(thr202/tyr204)-ERK (pERK). Nature of the data set: Biomarker model: effect of vemurafenib on pERK in A375 xenograft tumours. The class given is in vivo, mice. In a few lines:
as §1

Another data set has as its system A375 xenograft tumours. Nature of the data set: Tumour growth inhibition and tumour model in A375 xenograft tumours. The settings on record: continuous vemurafenib treatment; estimated. The format is in vivo, mice. In a few lines:
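A375 xenograft mice received vemurafenib 15 mg kg⁻¹ twice daily for 48 days to allow resistance. They then received abemaciclib 90 mg kg⁻¹ daily or continued vemurafenib for 28 days (n=8 per group), with vehicle controls (n=8). Tumour size was measured every 3–4 days for ∼13 weeks. Time to resistance was estimated by the tumour growth model with a modulator compartment.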

In data set [4] the test system is phospho-(ser217/221)-mitogen-activated protein kinase kinase (pMEK). The class given is in vivo, mice. The following applies: after a 15 mg kg^−1 dose of vemurafenib. In a few lines: as §1
In the next data set the test system is pRb. Kind of data set: Biomarker model: effect of vemurafenib on pRb in A375 xenograft tumours. The class given is in vivo, mice. The settings on record: Mus musculus, A-375, read-out: Inhibition of pRb. An outline of the steps: as §1
Data set [5] has as its system phospho-(ser780)-Rb (pRb). The class given is in vivo, mice. The following applies: Mus musculus, COLO 205, read-out: IC50,Abemaciclib. In a few lines: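 Semimechanistic PK/PD model with four sequential transit compartments (early G1, late G1, S, G2/M). pRb, TopoIIα and pHH3 represent late G1, S and G2/M phase density. Model refitted to colo-205 xenograft biomarker data, including Total Rb after single or daily oral 50 mg kg⁻¹ abemaciclib. Population approach for longitudinal data. IC50 is an estimated model parameter.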

The subject of the next data set is Total Rb. Nature of the data set: Abemaciclib-mediated inhibition of Total Rb in xenograft tumours. The format is in vivo, mice. The settings on record: 50 mg kg^−1 every day. An outline of the steps: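 Colo-205 xenograft mice given abemaciclib 50 mg kg⁻¹ orally once daily for 56 days; tumour collected at 28 and 56 days, n=5 per time point. Tumour lysates assayed for Total Rb alongside pRb, TopoIIα and pHH3. Data were added to a refit of the cell-cycle PK/PD model.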

[6] abbreviates: after a 15 mg kg^−1 dose of vemurafenib.
Setting [7] is: continuous vemurafenib, at time to resistance (∼30 days), model.

For the compound `CN(C)/N=N/c1[nH]cnc1C(N)=O` [dacarbazine], in data set [1], the “Progression-free survival (PFS)” value was 1.6 months.

A word on the inhibition: it is the relative decrease from the control value, in per cent. On to `CCCS(=O)(=O)Nc1ccc(F)c(C(=O)c2c[nH]c3ncc(-c4ccc(Cl)cc4)cc23)c1F` [vemurafenib], for which the inhibition at 15 mg/kg with Cyclin D1 (Mus musculus, A-375, read-out: Inhibition of Cyclin D1) was 33%; in the data set with pRb, 50%. Moreover, the “Time of maximum inhibition of Cyclin D1” value with Cyclin D1 (setting [6]) turned out to be 10 h. For the same compound, the “Elevation of Cyclin D1 over baseline at resistance” value in the data set with Cyclin D1 (setting [7]) is “nearly twofold”. Besides, the Pharmacokinetics after coadministration entry in data set [2] is “neither vemurafenib nor abemaciclib exhibited altered pharmacokinetics after coadministration”. Besides, the “Progression-free survival (PFS)” value in [1] was 5.3 months. For the same compound, the “Time of maximum inhibition of pERK” value in data set [3] (setting [6]) is recorded as 2 h. In addition, the “Elevation of pERK over baseline at resistance” value in data set [3] (setting [7]) is listed as “nearly twofold”. Also, the Time to resistance in the data set with A375 xenograft tumours is approximately 30 days. Also, the “Time of maximum inhibition of pMEK” value in [4] was 2 h.

As a reminder, the IC50 is the concentration at which inhibition is half-maximal. As for `CCN1CCN(Cc2ccc(Nc3ncc(F)c(-c4cc(F)c5nc(C)n(C(C)C)c5c4)n3)nc2)CC1` [abemaciclib], in data set [2], the Pharmacokinetics after coadministration result is “neither vemurafenib nor abemaciclib exhibited altered pharmacokinetics after coadministration”. Moreover, the concentration for half-maximal inhibition (IC50) in [5] turned out to be 4.99 ng/mL (≈ 9.85 nM). Moreover, the “Inhibition of Total Rb” value in the data set with Total Rb was approximately 40%.
